Source: ChEMBL document CHEMBL1275531, “Genomewide expression profiling of cryptolepine-induced toxicity in Saccharomyces cerevisiae” (Antimicrob Agents Chemother, 2008)
The source made the active and inactive calls. The calls are words filed in the database; no cut-off is given here.

Legend:
Saccharomyces cerevisiae [1] = experiment: Downregulation of SMF1 gene expression in Saccharomyces cerevisiae relative to untreated control; format: functional
Summary of the method: (§1)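 Δerg6 cells treated 15 h at 7.5 or 17 μM, with the eight microarray hybridizations pooled. A gene counted as changed when two-tailed Student t test on log-transformed ratios gave P below 0.01 for ratio equal to 1. Genes grouped by GO biological-process category.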

Saccharomyces cerevisiae [2] = experiment: Downregulation of FET4 gene expression in Saccharomyces cerevisiae relative to untreated control; format: functional; summary of the method: as §1
Saccharomyces cerevisiae [3] = experiment: Downregulation of PHO5 gene expression in Saccharomyces cerevisiae at 7.5 uM after 15 hrs by qRT-PCR relative to untreated control; format: functional
Summary of the method: (§2)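 qRT-PCR used aliquots of the microarray RNA (treated and untreated Δerg6, 7.5 or 17 μM, 15 h) plus two additional biological replicates. Cycling was 95°C 10 min, then 40 cycles of 95°C 15 s and 60°C 1 min, with a dissociation curve. Genomic DNA 10-fold dilution standard curves; no-template and no-enzyme controls in triplicate; relative expression by ΔΔCT.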

Saccharomyces cerevisiae [4] = experiment: Downregulation of ARN1 gene expression in Saccharomyces cerevisiae relative to untreated control; format: functional; summary of the method: as §1
Saccharomyces cerevisiae [5] = experiment: Cytotoxicity against Saccharomyces cerevisiae JN394 harboring deltarad52 mutant gene after 4 hrs; format: functional, organism-based; conditions: JN394, 4 h
Summary of the method: (§3)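 Growth assay: strains precultured in YPD at 30°C for 15 h, shaking 250 rpm in the dark, then standardized to OD600 0.05 in the same medium. Grown in triplicate with a range of concentrations (methanol stock, diluted before use) under continuous 4 h treatment; growth read as OD600 and inhibitory concentrations taken from the plots.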

Saccharomyces cerevisiae [6] = experiment: Downregulation of TIS11 gene expression in Saccharomyces cerevisiae at 17 uM after 15 hrs by microarray analysis relative to untreated control; format: functional
Summary of the method: (§4)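 BY4741Δerg6 cells exposed 15 h to 7.5 or 17 μM; total RNA, 15 μg, used for Cy3/Cy5-dUTP indirect labeling. Arrays prehybridized at 42°C for 45 min, then hybridized in 50% formamide, 5× SSC. Each dose done in duplicate, each RNA hybridized twice with dye swap; treated/untreated fluorescence ratios log-transformed.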

Saccharomyces cerevisiae [7] = experiment: Downregulation of fungal type cell wall related gene expression in Saccharomyces cerevisiae; format: functional, organism-based; summary of the method: as §1
Saccharomyces cerevisiae [8] = experiment: Upregulation of FRE2 gene expression in Saccharomyces cerevisiae relative to untreated control; format: functional; summary of the method: as §1
Saccharomyces cerevisiae [9] = experiment: Downregulation of ARN2 gene expression in Saccharomyces cerevisiae at 7.5 uM after 15 hrs by qRT-PCR relative to untreated control; format: functional; summary of the method: as §2
Saccharomyces cerevisiae [10] = experiment: Downregulation of PHO5 gene expression in Saccharomyces cerevisiae at 17 uM after 15 hrs by qRT-PCR relative to untreated control; format: functional; summary of the method: as §2
Saccharomyces cerevisiae [11] = experiment: Downregulation of FRE5 gene expression in Saccharomyces cerevisiae relative to untreated control; format: functional; summary of the method: as §1
Saccharomyces cerevisiae [12] = experiment: Downregulation of SIT1 gene expression in Saccharomyces cerevisiae relative to untreated control; format: functional; summary of the method: as §1
Saccharomyces cerevisiae [13] = experiment: Downregulation of TIS11 gene expression in Saccharomyces cerevisiae at 7.5 uM after 15 hrs by microarray analysis relative to untreated control; format: functional; summary of the method: as §4
Saccharomyces cerevisiae [14] = experiment: Downregulation of PHO5 gene expression in Saccharomyces cerevisiae at 7.5 uM after 15 hrs by microarray analysis relative to untreated control; format: functional; summary of the method: as §4
Saccharomyces cerevisiae [15] = experiment: Upregulation of SMF2 gene expression in Saccharomyces cerevisiae relative to untreated control; format: functional; summary of the method: as §1
Saccharomyces cerevisiae [16] = experiment: Upregulation of HSP26 gene expression in Saccharomyces cerevisiae at 17 uM after 15 hrs by qRT-PCR relative to untreated control; format: functional; summary of the method: as §2
Saccharomyces cerevisiae [17] = experiment: Upregulation of HSP26 gene expression in Saccharomyces cerevisiae at 7.5 uM after 15 hrs by qRT-PCR relative to untreated control; format: functional; summary of the method: as §2
Saccharomyces cerevisiae [18] = experiment: Downregulation of ARN2 gene expression in Saccharomyces cerevisiae at 7.5 uM after 15 hrs by microarray analysis relative to untreated control; format: functional; summary of the method: as §4
Saccharomyces cerevisiae [19] = experiment: Downregulation of glucose catabolic process related gene expression in Saccharomyces cerevisiae; format: functional, organism-based; summary of the method: as §1
Saccharomyces cerevisiae [20] = experiment: Downregulation of FIT3 gene expression in Saccharomyces cerevisiae at 7.5 uM after 15 hrs by qRT-PCR relative to untreated control; format: functional; summary of the method: as §2
Saccharomyces cerevisiae [21] = experiment: Downregulation of FET3 gene expression in Saccharomyces cerevisiae relative to untreated control; format: functional; summary of the method: as §1
Saccharomyces cerevisiae [22] = experiment: Upregulation of TPS1 gene expression in Saccharomyces cerevisiae at 7.5 uM after 15 hrs by qRT-PCR relative to untreated control; format: functional
Summary of the method: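 BY4741Δerg6 yeast (standardized to OD600 0.05 in YPD after 15-h 30°C preculture) grown with cryptolepine (1 mM methanol stock diluted) for 15 h; total RNA extracted, aliquots from microarray samples plus two additional biological replicates used for qRT-PCR: 95°C 10 min, 40 cycles 95°C 15 s/60°C 1 min, dissociation curve; genomic DNA standard curves; relative expression versus untreated by ΔΔCT.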

Saccharomyces cerevisiae [23] = experiment: Upregulation of TPS1 gene expression in Saccharomyces cerevisiae at 7.5 uM after 15 hrs by microarray analysis relative to untreated control; format: functional; summary of the method: as §4
Saccharomyces cerevisiae [24] = experiment: Downregulation of FIT2 gene expression in Saccharomyces cerevisiae relative to untreated control; format: functional; summary of the method: as §1
Saccharomyces cerevisiae [25] = experiment: Downregulation of FTH1 gene expression in Saccharomyces cerevisiae relative to untreated control; format: functional; summary of the method: as §1
Saccharomyces cerevisiae [26] = experiment: Cytotoxicity against Saccharomyces cerevisiae BY4741 harboring deltaerg6 mutant gene at <10 uM after 4 hrs; format: functional, organism-based; summary of the method: as §3
Saccharomyces cerevisiae [27] = experiment: Downregulation of FRE6 gene expression in Saccharomyces cerevisiae relative to untreated control; format: functional; summary of the method: as §1
Saccharomyces cerevisiae [28] = experiment: Downregulation of FIT3 gene expression in Saccharomyces cerevisiae at 17 uM after 15 hrs by microarray analysis relative to untreated control; format: functional; summary of the method: as §4
Saccharomyces cerevisiae [29] = experiment: Downregulation of siderophore transport related gene expression in Saccharomyces cerevisiae; format: functional, organism-based; summary of the method: as §1
Saccharomyces cerevisiae [30] = experiment: Upregulation of TPS1 gene expression in Saccharomyces cerevisiae at 17 uM after 15 hrs by microarray analysis relative to untreated control; format: functional; summary of the method: as §4
Saccharomyces cerevisiae [31] = experiment: Downregulation of ARN2 gene expression in Saccharomyces cerevisiae relative to untreated control; format: functional; summary of the method: as §1
Saccharomyces cerevisiae [32] = experiment: Downregulation of TIS11 gene expression in Saccharomyces cerevisiae at 17 uM after 15 hrs by qRT-PCR relative to untreated control; format: functional; summary of the method: as §2
Saccharomyces cerevisiae [33] = experiment: Downregulation of FIT3 gene expression in Saccharomyces cerevisiae at 7.5 uM after 15 hrs by microarray analysis relative to untreated control; format: functional; summary of the method: as §4
Saccharomyces cerevisiae [34] = experiment: Downregulation of acid phosphatase activity related gene expression in Saccharomyces cerevisiae; format: functional, organism-based; summary of the method: as §1
Saccharomyces cerevisiae [35] = experiment: Upregulation of TPS1 gene expression in Saccharomyces cerevisiae at 17 uM after 15 hrs by qRT-PCR relative to untreated control; format: functional; summary of the method: as §2
Saccharomyces cerevisiae [36] = experiment: Downregulation of FIT3 gene expression in Saccharomyces cerevisiae relative to untreated control; format: functional; summary of the method: as §1
Saccharomyces cerevisiae [37] = experiment: Downregulation of FTR1 gene expression in Saccharomyces cerevisiae relative to untreated control; format: functional; summary of the method: as §1
Saccharomyces cerevisiae [38] = experiment: Downregulation of FRE1 gene expression in Saccharomyces cerevisiae relative to untreated control; format: functional; summary of the method: as §1
Saccharomyces cerevisiae [39] = experiment: Downregulation of stress response related gene expression in Saccharomyces cerevisiae; format: functional, organism-based; conditions: in the assay text read “Upregulation” for “Downregulation”; summary of the method: as §1
Saccharomyces cerevisiae [40] = experiment: Downregulation of ARN2 gene expression in Saccharomyces cerevisiae at 17 uM after 15 hrs by microarray analysis relative to untreated control; format: functional; summary of the method: as §4
Saccharomyces cerevisiae [41] = experiment: Downregulation of FIT3 gene expression in Saccharomyces cerevisiae at 17 uM after 15 hrs by qRT-PCR relative to untreated control; format: functional; summary of the method: as §2
Saccharomyces cerevisiae [42] = experiment: Downregulation of PHO5 gene expression in Saccharomyces cerevisiae at 17 uM after 15 hrs by microarray analysis relative to untreated control; format: functional; summary of the method: as §4
Saccharomyces cerevisiae [43] = experiment: Downregulation of FIT1 gene expression in Saccharomyces cerevisiae relative to untreated control; format: functional; summary of the method: as §1
Saccharomyces cerevisiae [44] = experiment: Upregulation of FET5 gene expression in Saccharomyces cerevisiae relative to untreated control; format: functional; summary of the method: as §1
Saccharomyces cerevisiae [45] = experiment: Downregulation of TIS11 gene expression in Saccharomyces cerevisiae at 7.5 uM after 15 hrs by qRT-PCR relative to untreated control; format: functional; summary of the method: as §2
Saccharomyces cerevisiae [46] = experiment: Cytotoxicity against Saccharomyces cerevisiae; format: functional; summary of the method: as §3
Saccharomyces cerevisiae [47] = experiment: Upregulation of HSP26 gene expression in Saccharomyces cerevisiae at 7.5 uM after 15 hrs by microarray analysis relative to untreated control; format: functional; summary of the method: as §4
Saccharomyces cerevisiae [48] = experiment: Downregulation of SMF3 gene expression in Saccharomyces cerevisiae relative to untreated control; format: functional; summary of the method: as §1
Saccharomyces cerevisiae [49] = experiment: Cytotoxicity against Saccharomyces cerevisiae BY4741 harboring deltaerg6 mutant gene after 4 hrs; format: functional, organism-based; conditions: BY4741, 4 h; summary of the method: as §3
Saccharomyces cerevisiae [50] = experiment: Downregulation of ARN2 gene expression in Saccharomyces cerevisiae at 17 uM after 15 hrs by qRT-PCR relative to untreated control; format: functional; summary of the method: as §2
Saccharomyces cerevisiae [51] = experiment: Upregulation of HSP26 gene expression in Saccharomyces cerevisiae at 17 uM after 15 hrs by microarray analysis relative to untreated control; format: functional; summary of the method: as §4

- Activity (Saccharomyces cerevisiae [34]): Active
SMILES: C[n+]1c2ccccc2cc2[n-]c3ccccc3c21.Cl [CRYPTOLEPINE HYDROCHLORIDE]
- fold change (FC) (Saccharomyces cerevisiae [1]): 0.35
- fold change (FC) (Saccharomyces cerevisiae [2]): 1.79
- fold change (FC) (Saccharomyces cerevisiae [3]): 1.73
- fold change (FC) (Saccharomyces cerevisiae [4]): 1.07
- IC50 (Saccharomyces cerevisiae [5]): 20.3 µM
- fold change (FC) (Saccharomyces cerevisiae [6]): 2.31
- Activity (Saccharomyces cerevisiae [7]): Active
- fold change (FC) (Saccharomyces cerevisiae [8]): 0.13
- fold change (FC) (Saccharomyces cerevisiae [9]): 4.06
- fold change (FC) (Saccharomyces cerevisiae [10]): 2.27
- fold change (FC) (Saccharomyces cerevisiae [11]): 1.01
- fold change (FC) (Saccharomyces cerevisiae [12]): 1.57
- fold change (FC) (Saccharomyces cerevisiae [13]): 2.35
- fold change (FC) (Saccharomyces cerevisiae [14]): 1.88
- fold change (FC) (Saccharomyces cerevisiae [15]): 0.09
- fold change (FC) (Saccharomyces cerevisiae [16]): 3.51
- fold change (FC) (Saccharomyces cerevisiae [17]): 2.49
- fold change (FC) (Saccharomyces cerevisiae [18]): 2.18
- Activity (Saccharomyces cerevisiae [19]): Active
- fold change (FC) (Saccharomyces cerevisiae [20]): 5.57
- fold change (FC) (Saccharomyces cerevisiae [21]): 1.11
- fold change (FC) (Saccharomyces cerevisiae [22]): 0.96
- fold change (FC) (Saccharomyces cerevisiae [23]): 1.24
- fold change (FC) (Saccharomyces cerevisiae [24]): 1.94
- fold change (FC) (Saccharomyces cerevisiae [25]): 0.53
- Activity (Saccharomyces cerevisiae [26]): Active
- fold change (FC) (Saccharomyces cerevisiae [27]): 0.08
- fold change (FC) (Saccharomyces cerevisiae [28]): 2.36
- Activity (Saccharomyces cerevisiae [29]): Active
- fold change (FC) (Saccharomyces cerevisiae [30]): 1.01
- fold change (FC) (Saccharomyces cerevisiae [31]): 3.01
- fold change (FC) (Saccharomyces cerevisiae [32]): 3.46
- fold change (FC) (Saccharomyces cerevisiae [33]): 3.3
- fold change (FC) (Saccharomyces cerevisiae [35]): 1.03
- fold change (FC) (Saccharomyces cerevisiae [36]): 3.46
- fold change (FC) (Saccharomyces cerevisiae [37]): 0.49
- fold change (FC) (Saccharomyces cerevisiae [38]): 0.78
- Activity (Saccharomyces cerevisiae [39]): Active
- fold change (FC) (Saccharomyces cerevisiae [40]): 3.32
- fold change (FC) (Saccharomyces cerevisiae [41]): 2.01
- fold change (FC) (Saccharomyces cerevisiae [42]): 2.05
- fold change (FC) (Saccharomyces cerevisiae [43]): 2.13
- fold change (FC) (Saccharomyces cerevisiae [44]): 0.8
- fold change (FC) (Saccharomyces cerevisiae [45]): 3.3
- IC20 (Saccharomyces cerevisiae [46]): 7.5 µM
- IC40 (Saccharomyces cerevisiae [46]): 17 µM
- fold change (FC) (Saccharomyces cerevisiae [47]): 2.09
- fold change (FC) (Saccharomyces cerevisiae [48]): 1.24
- IC50 (Saccharomyces cerevisiae [49]): 25 µM
- fold change (FC) (Saccharomyces cerevisiae [50]): 4.9
- fold change (FC) (Saccharomyces cerevisiae [51]): 3.54
